Sampled rows, rich in hits. Any-hit rate of the full collection: about 2.2%.
TCR CD3 inh: inhibitors of human TCR-CD3 interaction. TAMRA-labeled TCR probe fluorescence, biochemical. AID 651800. 360,000 compounds, 0.37% hits. inhibition, % at 9.4 µM; in the data active = inhibition above about 19%;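 note: recombinant mutant TCR 2C K166C tagged with TAMRA read by polarization; 0% = receptor in buffer alone and 100% = receptor with positive control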
HTRA1 inh: blocks human HTRA1 serine peptidase. recombinant HTRA1, FP-rhodamine activity-based probe, fluorescence polarization. inhibition, % at 5.96 µM. 340,000 compounds, 0.5% hits. AID 504803; in the data active = inhibition above about 36%;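 note: 0% = enzyme with DMSO and 100% = wells lacking enzyme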
TDP2 absorb: blocks human TDP2 phosphodiesterase activity; O95551; recombinant TDP2, T5PNP hydrolysis, p-nitrophenol absorbance 415 nm; inhibition, % at 12.8 µM; 370,000 compounds, 0.34% hits; AID 720702;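 active = inhibition above the mean of all tested compounds plus 3 SD, set per campaign, cut at about 25% in these data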;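 note: 0% = DMSO with enzyme and 100% = buffer with substrate but no TDP2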
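Test system: human TDP2 enzyme; Input: 120 nM TDP2 per well; Buffer or medium: Mg2+-containing Tris-HCl buffer, pH 7.5; Reagent: 5 mM T5PNP; Dosing: 12.8 µM single point, 1% DMSO; Incubation: reaction 2 h, 37 °C; Detection: p-Nitrophenol epi absorbance; Read-out: % inhibition relative to enzyme-containing and enzyme-free wells; Replicates: single well per compound.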
mABHD4 FP: ABHD4 (mouse) inhibition, primary FP screen; Q8VD66; purified mABHD4, FP-Rh probe fluorescence polarization; inhibition, % at 8.92 µM; 370,000 compounds, 0.54% hits; AID 720543;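 active = inhibition exceeding the mean over every tested compound plus 3 SD, cut at about 30% in these data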;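 note: 0% = plate median of compound wells and 100% = S159A mutant with DMSO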
Target sequence (Q8VD66 whole entry, looked up): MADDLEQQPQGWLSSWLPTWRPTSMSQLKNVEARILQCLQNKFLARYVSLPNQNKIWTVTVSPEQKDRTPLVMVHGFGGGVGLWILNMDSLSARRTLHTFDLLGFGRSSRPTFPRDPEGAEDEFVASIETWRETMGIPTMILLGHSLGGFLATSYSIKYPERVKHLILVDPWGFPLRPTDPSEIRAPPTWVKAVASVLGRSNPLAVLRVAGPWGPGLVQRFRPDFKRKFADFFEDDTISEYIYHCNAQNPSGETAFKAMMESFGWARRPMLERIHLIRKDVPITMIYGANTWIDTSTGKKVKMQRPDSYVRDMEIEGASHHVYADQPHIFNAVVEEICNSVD
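Assay system: mouse ABHD4 enzyme, wild type / Also added: fluorescent activity-based probe FP-Rh / Doses: single nominal dose of 8.92 µM, 0.89% DMSO final / Timing: 45 min compound pre-incubation plus 60 min probe step, 25 °C / Signal: FP readout, ex 525 nm / em 598 nm / Control set: S159A mutant/DMSO as 100%, compound-well median as 0%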
SIAE inh: human SIAE inhibition, primary screen. SIAE FP-Rh probe binding, fluorescence polarization. Q9HAT2. inhibition, % at 9.66 µM. 370,000 compounds, 0.69% hits;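 active = inhibition above a cutoff: mean of compounds within the control limits plus 3 SD of those, cut at about 17% in these data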;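 note: 0% = plate median of compound wells and 100% = probe without SIAE protein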
LEDGF integ inh: blocks HIV-1 LEDGF/p75-dependent DNA integration; TR-FRET IN-LEDGF/p75 DNA integration, Eu/Cy5; AID 743269; 370,000 compounds, 0.64% hits; inhibition, % at 3.7 µM;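 active = inhibition above the screen-wide mean plus 3 SD, cut at about 13% in these data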;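 note: signal is the Cy5 over europium emission ratio at 671 and 618 nm; 0% = plate median of compound wells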
SIAE inh conf: confirmation of human SIAE inhibitors; 2,300 compounds, 13% hits; shares compounds with SIAE inh; AID 1117263; SIAE FP-Rh activity-based probe, fluorescence polarization; inhibition, % at 9.66 µM;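 active = mean inhibition of the replicates above the hit cutoff set in the primary screen, cut at about 17% in these data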;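 note: 0% = SIAE with DMSO and probe and 100% = probe without SIAE; inhibitors lower polarization as more probe stays unbound to SIAE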
Numbers without * were called inactive; . = no result shown.

SMILES	TCR CD3 inh	HTRA1 inh	TDP2 absorb	mABHD4 FP	SIAE inh	LEDGF integ inh	SIAE inh conf
Cc1ccc(NC(=O)c2cc3ccccc3cc2O)cc1	8	-2	-10	19	-6	3	.
CN1c2ccccc2C2(C)CCCC3=Cc4cc([N+](=O)[O-])cc([N+](=O)[O-])c4OC312 (configuration not stated)	-1	3	3	-5	52*	3	-7
CCN(CCn1cccn1)C(=O)c1cc(COc2c(F)cccc2F)on1	-5	2	0	3	46*	-3	1
COc1ccc(N2CCN(C(=O)CN(c3ccccc3)S(C)(=O)=O)CC2)cc1	-5	5	-1	3	20*	4	3
CC1=C(C#N)C2(O)C(=O)c3ccccc3C2(O)N1 (configuration not stated)	4	6	-12	2	-2	-10	.
COc1ccc(OC)c(-c2oc3ccccc3c(=O)c2O)c1	-7	5	4	1	6	4	.
N#Cc1ccc(/C=C2\CC3(OC(=O)c4cccc(F)c4)CCCN2C3)cc1 (configuration not stated)	.	.	-2	0	1	3	.
Cc1cc(C)c(OCCN2CCCC2)c(Cl)c1	-4	5	24	12	3	2	.
C[C@@H]1CN([C@@H](C)CO)C(=O)c2ccccc2-c2ccccc2CO[C@@H]1CN(C)Cc1ccc(Cl)c(Cl)c1	3	.	4	0	-3	-1	.
O=C(COC(=O)/C=C/c1cccs1)Nc1nc(-c2cccc(Br)c2)cs1	-1	-5	11	9	30*	-3	16
COc1ccc(NC(=O)c2cc3c(Cl)nc4ccccc4c3s2)cc1OC	-6	-4	1	14	26*	5	-4
CC(Sc1ncnc2ccccc12)C(=O)Nc1ccc2c(c1)OCCO2 (configuration not stated)	-1	0	5	-11	24*	2	-1
COc1ccc(C(C)(C)C)cc1NC(=O)CCCn1c(=O)oc2ccccc21	11	-6	-7	-6	76*	-1	1
O=C(CSc1nc2c(c(=O)n1-c1ccccc1)SCC2)NCC1CCCO1 (configuration not stated)	-1	6	-7	-3	31*	0	-4
CC(CCc1ccccc1)NCC(O)c1ccc(O)c(C(N)=O)c1 (configuration not stated)	7	1	4	-3	4	1	.
COc1ccc(N(CC(=O)NC2CCCC2)C(=O)Cn2nnc(-c3ccc(C)o3)n2)cc1	1	-9	-9	3	18*	1	-2
CCOc1ccc(C(N)=O)cc1OC	-5	10	-7	-10	-6	1	.
CN1CCN(c2ccc(CNC(=O)c3ccc(-c4ccc(F)c(F)c4)c4ccoc34)cc2)CC1	10	.	-6	6	19*	4	7
O=C(CCCCC(=O)Sc1ccccc1)Sc1ccccc1	3	-3	1	-6	18*	9	4
CC(C)(C)OC(=O)N1Cc2[nH]c3ccccc3c2C[C@@H]1C(=O)O	-5	0	14	-2	26*	-1	3
CCCN(CCC)C(=O)c1c(NC(=O)CC)sc2c1CCCCC2	6	6	6	6	22*	-2	-5
CCOc1ccc2[nH]c3c(NCCc4ccc(OC)c(OC)c4)ncnc3c2c1	-10	11	1	15	19*	-7	14
COCCN(C(=O)CSc1nnc(-c2cccc(Cl)c2)n1N)c1c(N)n(CC(C)C)c(=O)[nH]c1=O	-1	4	11	2	-2	-1	.
O=CNc1cc(-c2cccc(F)c2)cn2c(-c3ccc(F)cc3)cnc12	-5	.	-9	-2	-10	1	.
O=Nc1c(-c2cccc([N+](=O)[O-])c2)nc2ncccn12	1	.	16	1	18*	6	6
SMILES	TCR CD3 inh	HTRA1 inh	TDP2 absorb	mABHD4 FP	SIAE inh	LEDGF integ inh	SIAE inh conf
O/N=C/c1cccc[n+]1CCCCCC[n+]1ccccc1/C=N/O	6	16	-3	-4	4	-2	.
CC(=O)N1c2ccccc2C(=O)NCC1C(=O)NC(C)(C)C (configuration not stated)	.	.	6	-7	1	3	.
Cc1cc(Cl)ccc1OCCCC(=O)NCCCn1ccnc1	4	-9	1	3	-1	-6	.
O=C(Nc1cc(Cl)ccc1N1CCOCC1)c1ccc(Br)o1	-2	-1	-6	-3	24*	0	1
CC(C)(C)OC(=O)N1CCC[C@H]1C(=O)NCc1ccc(F)cc1F	4	.	-5	6	4	0	.
COc1cc(C(=O)Nc2scc(-c3ccc(C)cc3)c2C(=O)O)cc(OC)c1OC	5	-3	-11	-15	41*	6	35*
COC(=O)[C@]12C[C@H](CC(=O)N3CCCC3)C(=O)N(CCc3ccc(OC)c(OC)c3)C1=C[C@H](C1CCCC1)O[C@@H]2C	.	.	-4	0	1	-5	.
COc1cc(NC(=O)CCCn2c(=O)oc3ccccc32)cc(OC)c1	8	-7	-6	1	5	0	.
CC(C)C1N=C2c3ccccc3N=C(SCC(=O)NCCc3ccc(S(N)(=O)=O)cc3)N2C1=O (configuration not stated)	-1	7	1	0	4	3	.
CC(C)(C)OC(=O)N1Cc2ccccc2C[C@H]1C(=O)NCC(=O)NC1CCCC1	-6	-6	-6	-2	-3	-8	.
S=C1NC[C@H](Cc2ccccc2)N1CC1CCN(CCCC2CCCCC2)CC1	1	.	4	5	-2	4	.
CCOC(=O)c1c(C)[nH]c(C2=NNC(=Nc3ccc(OCC)cc3)SC2)c1C	-2	25	-3	11	28*	3	1
CCOc1ccc(/C=N/NC(=O)c2cc3c(OC)cc(OC)c(OC)c3[nH]2)cc1	-4	15	-6	22	31*	-7	17*
O=C(c1ccccc1)c1ccc(N2CCOCC2)cc1	-3	-3	-2	-9	9	5	.
CCCCC(=O)Nc1ccc(C(=O)NNC(=S)NC(=O)c2ccccc2[N+](=O)[O-])cc1	16	7	-15	0	2	1	.
CC1Cc2nc(SCC(=O)NCC3CCCO3)n(C)c(=O)c2S1 (configuration not stated)	-2	4	5	9	20*	-2	-1
CN(C)c1ccc(-c2csc(C(O)c3ccc(F)c(F)c3)n2)cc1 (configuration not stated)	3	.	2	4	17*	-1	2
C#CCN(C[C@H]1[C@H](OC(=O)NC2CCCC2)[C@H](OC(=O)NC2CCCC2)C[C@@H](C(=O)OC)[C@H]1C(=O)OC)S(=O)(=O)c1ccc(C)cc1	-3	-19	11	-6	-2	-2	.

Screening results deposited in PubChem by The Scripps Research Institute Molecular Screening Center.
